Laboratory results as given in ChEMBL document CHEMBL2380302, “Synthesis of 3-O-propargylated betulinic acid and its 1,2,3-triazoles as potential apoptotic agents” (Eur J Med Chem, 2013).

Experiments:
Assay type in all cases: functional
[1] = system: THP-1; test: Cytotoxicity against human THP1 cells at 20 uM after 48 hrs by SRB assay; details: THP-1, 48 h, read-out: GI
Summary of the method: (§1)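 Cells grown in RPMI-1640/MEM with 10% FCS and penicillin/streptomycin at 37 °C in 5% CO2. They adhered overnight in 96-well plates and were exposed to compound for 48 h. Cells were then fixed with ice-cold 50% TCA for 60 min and stained with 0.4% SRB in 1% acetic acid for 30 min. Dye was solubilised in 10 mM Tris base and OD read at 570 nm (reference 620 nm).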

[2] = system: DU-145; test: Cytotoxicity against human DU145 cells at 20 uM after 48 hrs by SRB assay; details: DU-145, 48 h, read-out: GI; summary of the method: as §1
[3] = system: SF-295; test: Cytotoxicity against human SF295 cells at 20 uM after 48 hrs by SRB assay; details: SF-295, 48 h, read-out: GI; summary of the method: as §1
[4] = system: A549; test: Cytotoxicity against human A549 cells at 20 uM after 48 hrs by SRB assay; details: A549, 48 h, read-out: GI; summary of the method: as §1
[5] = system: HL-60; test: Cytotoxicity against human HL60 cells at 20 uM after 48 hrs by SRB assay; details: HL-60, 48 h, read-out: GI
Summary of the method: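 HL-60 suspension cells in RPMI-1640/MEM with 10% FCS at 37 °C in 5% CO2 were plated in 96 wells and exposed to compound for 48 h. Cells were fixed with 80% TCA and pelleted at 1500 rpm for 15 min. Staining used 0.4% SRB in 1% acetic acid for 30 min; dye was dissolved in 10 mM Tris base and OD read at 570/620 nm.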

[6] = system: PC-3; test: Cytotoxicity against human PC3 cells at 20 uM after 48 hrs by SRB assay; details: PC-3, 48 h, read-out: GI; summary of the method: as §1
[7] = system: HCT-15; test: Cytotoxicity against human HCT15 cells at 20 uM after 48 hrs by SRB assay; details: HCT-15, 48 h, read-out: GI; summary of the method: as §1

SMILES: O=c1[nH]cc(F)c(=O)[nH]1 [FLUOROURACIL]
- inhibition of growth at 20 µM [1]: 83%
- inhibition of growth at 20 µM [2]: 72%
- inhibition of growth at 20 µM [3]: 73%
- inhibition of growth at 20 µM [4]: 75%
- inhibition of growth at 20 µM [5]: 89%
- inhibition of growth at 20 µM [6]: 64%
- inhibition of growth at 20 µM [7]: 72%
